Type in all cases: functional
Assay [1] has as its system Mus musculus. The assay is described as follows: Compound was tested in vivo for its antitumor activity against B16 melanocarcinoma in mice by determining its median survival time at dose of 0.256 mg/Kg.
Assay [2] concerns Staphylococcus aureus. The assay is described as follows: Compound was tested for its antibacterial activity against Staphylococcus aureus. An outline of the steps: (§1)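 Overnight culture in trypticase soy broth at 37 °C, 0.1 mL subcultured into 50 mL fresh TSB and grown 8 h. Then 0.1 mL of the rapidly growing culture was diluted into a further 50 mL TSB. 0.1 mL of this dilution inoculated into 2 mL TSB per tube for MIC determination.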

Assay [3] concerns Bacillus subtilis. The assay is described as follows: Compound was tested for its antibacterial activity against Bacillus subtilis. An outline of the steps:
as §1

In brackets after ≈: the same amount, converted by molar mass. Starred links: 1 amine or outer side, 2 acyl side, 3 side chain; linkers in the order of their positions; H or OH if unused. Positions of bridges follow the written chain, without caps; N, C: chain ends. Non-standard residues stand in square brackets, D forms with d. Residues, ends and D or L forms follow the SMILES beside them. Chains are numbered I, II in the order given. Actinocin(1to9) = Cc1c2oc3c(C)ccc(C(=O)[*:2])c3nc-2c(C(=O)[*:1])c(N)c1=O; NMeV = CN[C@H](C(=O)O)C(C)C; Sar = CNCC(=O)O

The compound `Cc1c2oc3c(C)ccc(C(=O)N[C@@H]4C(=O)N[C@H](C(C)C)C(=O)N5CCC[C@H]5C(=O)N(C)CC(=O)N(C)[C@@H](C(C)C)C(=O)O[C@@H]4C)c3nc-2c(C(=O)N[C@@H]2C(=O)N[C@H](C(C)C)C(=O)N3CCC[C@H]3C(=O)N(C)CC(=O)N(C)[C@@H](C(C)C)C(=O)O[C@@H]2C)c(N)c1=O` [DACTINOMYCIN] (I: T[dV]P[Sar][NMeV] / II: T[dV]P[Sar][NMeV]; ester I:1-I:C, II:1-II:C; linker I:N-II:N via Actinocin(1to9)) came in with a T/C in assay [1] of 165. For the same compound, the MIC in assay [2] stood at 0.25 µg/mL (≈ 0.199 µM); in assay [3] it was 0.09 µg/mL (≈ 0.0717 µM).

As for `Cc1c2oc3c(C)ccc(C(=O)N[C@@H]4C(=O)N[C@H](C(C)C)C(=O)N5CCC[C@H]5C(=O)N(C)CC(=O)N(C)[C@@H](CC(C)C)C(=O)O[C@@H]4C)c3nc-2c(C(=O)N[C@@H]2C(=O)N[C@H](C(C)C)C(=O)N3CCC[C@H]3C(=O)N(C)CC(=O)N(C)[C@@H](CC(C)C)C(=O)O[C@@H]2C)c(N)c1=O`, the MIC in assay [2] came out at 0.5 µg/mL (≈ 0.39 µM); in assay [3] it was 0.2 µg/mL (≈ 0.156 µM).

The MIC is the lowest concentration that inhibits growth of the organism. The low end stands for greater potency, the high end for weaker potency.

These data come from ChEMBL document CHEMBL1125658, “Synthesis and properties of some peptide analogues of actinomycin D” (1991).
